Measurements from ChEMBL document CHEMBL1165856, “Naftifine-analogues as anti-Trypanosoma cruzi agents” (Eur J Med Chem, 2010).
Values after ≈ are worked out from the molar mass of the structure shown.

Columns and labels:
[1] = tested on: Trypanosoma cruzi; experiment: Antitrypanosomal activity against Trypanosoma cruzi Tulahuen 2; type: functional; conditions: read-out: ID50 (the source's name)
Method in brief: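 Epimastigotes were grown at 28 °C in BHI-tryptose with 5% FBS. Stationary-phase parasites are inoculated at 8 × 10⁶ cells/mL into medium containing increasing drug concentrations from DMSO stock (final DMSO ≤0.4%; vehicle control). Growth is followed by A600. ID50 is the concentration that halves the day-5 absorbance ratio relative to control.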

[2] = Selectivity index, ratio of ID50 for mouse J774 cells to ID50 for Trypanosoma cruzi Tulahuen 2; type: toxicity, cell-based; conditions: J774 cells versus Trypanosoma cruzi Tulahuen 2
Method in brief: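 Selectivity index is the ID50 in J-774 macrophages (48 h MTT) divided by the ID50 against Tulahuen 2 epimastigotes (day-5 A600 growth).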

[3] = Cytotoxicity against mouse J774 cells after 48 hrs by MTT assay; type: cell-based; conditions: read-out: ID50
Method in brief: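 J-774 macrophages were seeded at 1 × 10⁵ cells/well in RPMI 1640 with 20% heat-inactivated FCS and left to attach for 48 h at 37 °C in 5% CO₂. Cells were then exposed to compounds for 48 h. MTT was added at 0.4 mg/mL final, formazan was dissolved in DMSO, and A595 was read. ID50 is the concentration cutting control absorbance by 50%, averaged over three experiments.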

[4] = tested on: Trypanosoma cruzi; experiment: Antitrypanosomal activity against Trypanosoma cruzi Tulahuen 2 at 25 uM; type: functional
Method in brief: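 Tulahuen 2 epimastigotes (8 × 10⁶ cells/mL, 28 °C, BHI-tryptose with 5% FBS) were exposed to a single drug concentration, with final DMSO ≤0.4% and a vehicle control. Percent growth inhibition = {1 − [(Ap − A0p)/(Ac − A0c)]} × 100, using A600 of drug and control cultures at day 0 and day 5.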

[5] = tested on: Saccharomyces cerevisiae; experiment: Antifungal activity against Saccharomyces cerevisiae ATCC 9763 after 48 hrs; type: functional; conditions: ATCC 9763, 48 h
Method in brief: (§1)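 CLSI M27-A2 broth microdilution in RPMI 1640 buffered to pH 7.0 with MOPS. Inoculum is 10³ CFU/mL from Sabouraud-grown yeasts. Compound is two-fold serially diluted, final DMSO ≤1%. Incubated at 35 °C in a moist, dark chamber and read visually at 48 h. MIC is the lowest concentration giving total growth inhibition.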

[6] = tested on: Trichophyton mentagrophytes; experiment: Antifungal activity against Trichophyton mentagrophytes ATCC 9972 after 48 hrs; type: functional; conditions: ATCC 9972, 48 h
Method in brief: (§2)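 Dermatophytes were tested by CLSI M38-A microdilution in MOPS-buffered RPMI 1640 at pH 7.0. Inoculum is 10³ CFU/mL, with two-fold serial compound dilutions and final DMSO ≤1%. Trays are kept at 28–30 °C in a moist, dark chamber. MIC is the lowest concentration with total growth inhibition, read visually when control growth allows.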

[7] = tested on: Candida tropicalis; experiment: Antifungal activity against Candida tropicalis C 131 2000 after 48 hrs; type: functional; conditions: Candida tropicalis, C 131 2000, 48 h; read-out: MIC; method in brief: as §1
[8] = tested on: Candida albicans; experiment: Antifungal activity against Candida albicans ATCC 10231 after 48 hrs; type: functional; conditions: ATCC 10231, 48 h; method in brief: as §1
[9] = tested on: Nannizzia gypsea; experiment: Antifungal activity against Microsporum gypseum C 115 after 48 hrs; type: functional; conditions: C 115, 48 h; method in brief: as §2
[10] = tested on: Aspergillus niger; experiment: Antifungal activity against Aspergillus niger ATCC 9029 after 48 hrs; type: functional; conditions: ATCC 9029, 48 h
Method in brief: (§3)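 Aspergillus spp. were tested by CLSI M38-A broth microdilution in RPMI 1640 with MOPS at pH 7.0. Spore inoculum is 10³ CFU/mL, with two-fold compound dilutions and final DMSO ≤1%. Incubated at 35 °C in a moist, dark chamber. MIC is read visually as total growth inhibition, at a time set by growth of the control fungus.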

[11] = tested on: Cryptococcus neoformans; experiment: Antifungal activity against Cryptococcus neoformans ATCC 32264 after 48 hrs; type: functional; conditions: Cryptococcus neoformans, ATCC 32264, 48 h; read-out: MIC; method in brief: as §1
[12] = tested on: Aspergillus flavus; experiment: Antifungal activity against Aspergillus flavus ATCC 9170 after 48 hrs; type: functional; conditions: ATCC 9170, 48 h; method in brief: as §3
[13] = tested on: Trichophyton rubrum; experiment: Antifungal activity against Trichophyton rubrum C 113 after 48 hrs; type: functional; conditions: C 113, 48 h; method in brief: as §2
[14] = tested on: Aspergillus fumigatus; experiment: Antifungal activity against Aspergillus fumigatus ATCC 26934 after 48 hrs; type: functional; conditions: ATCC 26934, 48 h; method in brief: as §3

Compound | IC50 [1] [µM] | selectivity ratio [2] | CC50 at 48 h [3] [µM] | MIC [5] [µg/mL] | MIC [6] [µg/mL] | MIC [7] [µg/mL] | MIC [8] [µg/mL] | MIC [9] [µg/mL] | MIC [10] [µg/mL] | MIC [11] [µg/mL] | MIC [12] [µg/mL] | MIC [13] [µg/mL] | MIC [14] [µg/mL] | other results
CN(C/C=C/c1ccccc1)Cc1ccc2c(c1)=[N+]([O-])C(C)(C)[N+]=2[O-] | 22.7 | > 17.6 | > 400 | – | – | – | – | – | – | – | – | – | – | –
Cc1c(C(=O)Nc2ccccc2)[n+]([O-])c2cc(CN(C)C/C=C/c3ccccc3)ccc2[n+]1[O-] | – | – | – | – | – | – | – | – | – | – | – | – | – | inhibition at 25 µM [4]: 34%
COc1nn(CCOCCN(C)C/C=C/c2ccccc2)c2ccc([N+](=O)[O-])cc12 | 23.1 | < 4.3 | < 100 | – | – | – | – | – | – | – | – | – | – | –
CN(C/C=C/c1ccccc1)CCOCCn1nc(OCc2ccccc2)c2cc([N+](=O)[O-])ccc21 | 10 | < 10 | < 100 | – | – | – | – | – | – | – | – | – | – | –
CC1(C)[N+]([O-])=c2ccc(CN3CCN(C/C=C/c4ccccc4)CC3)cc2=[N+]1[O-] | 25 | 4.4 | 109 | – | – | – | – | – | – | – | – | – | – | –
O=[N+]([O-])c1ccc2c(c1)c(OCc1ccccc1)nn2CCOCCNCCC/C=C/c1ccccc1 | 4.5 | < 22.2 | < 100 | – | – | – | – | – | – | – | – | – | – | –
C=CCNC(=S)N/N=C/c1ccc2c(c1)[n+]([O-])c(C(=O)Nc1ccccc1)c(-c1ccccc1)[n+]2[O-] | – | – | – | – | – | – | – | – | – | – | – | – | – | inhibition at 25 µM [4]: 18%
O=[N+]([O-])c1ccc2c(c1)c(OCc1ccccc1)nn2CCOCCN1CCN(C/C=C/c2ccccc2)CC1 | 6.5 | < 15.4 | < 100 | > 250 | 125 (≈ 231 µM) | > 250 | > 250 | 125 (≈ 231 µM) | > 250 | > 250 | > 250 | 125 (≈ 231 µM) | > 250 | MFC [6]: > 250 µg/mL; MFC [9]: > 250 µg/mL; MFC [13]: > 250 µg/mL
N#Cc1c2ccccc2[n+]([O-])n1CC/C=C\c1ccccc1 | – | – | – | – | – | – | – | – | – | – | – | – | – | inhibition at 25 µM [4]: 30%
C=CCNC(=S)N/N=C/c1ccc2no[n+]([O-])c2c1 | – | – | – | > 250 | > 250 | > 250 | > 250 | > 250 | > 250 | > 250 | > 250 | > 250 | > 250 | inhibition at 25 µM [4]: 33%
C[C@@H]1[C@H](O)[C@@H](C)/C=C/C=C/C=C/C=C/C=C/C=C/C=C/[C@H](O[C@@H]2O[C@H](C)[C@@H](O)[C@H](N)[C@@H]2O)C[C@@H]2O[C@](O)(C[C@@H](O)C[C@@H](O)[C@H](O)CC[C@@H](O)C[C@@H](O)CC(=O)O[C@H]1C)C[C@H](O)[C@H]2C(=O)O [AMPHOTERICIN B] | – | – | – | 0.5 (≈ 0.541 µM) | 0.075 (≈ 0.0812 µM) | 1.56 (≈ 1.69 µM) | 0.78 (≈ 0.844 µM) | 0.125 (≈ 0.135 µM) | 0.5 (≈ 0.541 µM) | 0.25 (≈ 0.271 µM) | 0.5 (≈ 0.541 µM) | 0.075 (≈ 0.0812 µM) | 0.5 (≈ 0.541 µM) | –
CC(=O)N1CCN(c2ccc(OCC3COC(Cn4ccnc4)(c4ccc(Cl)cc4Cl)O3)cc2)CC1 (stereo not given) [KETOCONAZOLE] | – | 19.9 | 339 | 0.5 (≈ 0.941 µM) | 0.025 (≈ 0.047 µM) | 0.5 (≈ 0.941 µM) | 0.5 (≈ 0.941 µM) | 0.05 (≈ 0.0941 µM) | 0.25 (≈ 0.47 µM) | 0.25 (≈ 0.47 µM) | 0.5 (≈ 0.941 µM) | 0.025 (≈ 0.047 µM) | 0.125 (≈ 0.235 µM) | –
CC1CS(=O)(=O)CCN1/N=C/c1ccc([N+](=O)[O-])o1 (stereo not given) [NIFURTIMOX] | – | > 33.3 | – | – | – | – | – | – | – | – | – | – | – | –
CN(C/C=C/C#CC(C)(C)C)Cc1cccc2ccccc12 [TERBINAFINE] | – | < 10 | < 100 | 3.12 (≈ 10.7 µM) | 0.025 (≈ 0.0858 µM) | 1.56 (≈ 5.35 µM) | 1.56 (≈ 5.35 µM) | 0.04 (≈ 0.137 µM) | 1.56 (≈ 5.35 µM) | 0.39 (≈ 1.34 µM) | 0.78 (≈ 2.68 µM) | 0.01 (≈ 0.0343 µM) | 0.78 (≈ 2.68 µM) | –
